Measured values reported in ChEMBL document CHEMBL4334454, “Alkaloids Purified from Aristotelia chilensis Inhibit the Human α3β4 Nicotinic Acetylcholine Receptor with Higher Potencies Compared with the Human α4β2 and α7 Subtypes” (J Nat Prod, 2019).
pIC50: −log10 of the molar value. Activity calls are given as the source filed them. The rule behind the calls is not given here.

How the values were obtained:
Assay type in all cases: cell-based
[1] = molecular target: T1, Neuronal acetylcholine receptor subunit alpha-7 (Homo sapiens, UniProt P36544); experiment: Agonist activity at human AChR alpha7 transfected in rat GH3 cells assessed as increase in calcium influx incubated for 1 hr by fluo-4 dye based assay
[2] = molecular target: T2, Neuronal acetylcholine receptor; alpha4/beta2 (Homo sapiens, UniProt P17787+P43681); experiment: Agonist activity at human AChR alpha4beta2 transfected in human HEK293 cells assessed as increase in calcium influx incubated for 1 hr by fluo-4 dye based assay
[3] = molecular target: T2, Neuronal acetylcholine receptor; alpha4/beta2; experiment: Antagonist activity at human AChR alpha4beta2 transfected in human HEK293 cells assessed as decrease in epibatidine-induced calcium influx at 10 to 100 uM incubated for 1 hr by fluo-4 dye based assay relative to control
In short: (§1)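 HEK293-hα3β4 or HEK293-hα4β2 cells were seeded 72 h ahead, kept in HBSS/1% FBS (pH 7.4) 16–24 h, and loaded with Fluo-4 plus 2.5 mM probenecid for 1 h at 37 °C. After washing, cells were pretreated 5 min with alkaloid at varied concentrations. 0.1 μM (±)-epibatidine was then added while fluorescence (488/510 nm) was recorded for 78 s. Responses were normalized to the maximal epibatidine response, mean ± SD (n = 3). IC50 and nH came from concentration–response curves.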

[4] = molecular target: T1, Neuronal acetylcholine receptor subunit alpha-7; experiment: Antagonist activity at human AChR alpha7 transfected in rat GH3 cells assessed as decrease in epibatidine-induced calcium influx incubated for 1 hr by fluo-4 dye based assay; settings: for pIC50: read-out: IC50
In short: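 GH3-hα7 cells were seeded 72 h ahead, kept in HBSS/1% FBS (pH 7.4) 16–24 h, and loaded with Fluo-4 plus 2.5 mM probenecid for 1 h at 37 °C. After washing, cells were pretreated 5 min with varied alkaloid concentrations. 1.0 μM (±)-epibatidine was then added while fluorescence (488/510 nm) was recorded for 78 s. Data were normalized to the maximal epibatidine response, mean ± SD (n = 3). IC50 and nH were fitted.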

[5] = molecular target: T3, Neuronal acetylcholine receptor; alpha3/beta4 (Homo sapiens, UniProt P30926+P32297); experiment: Antagonist activity at human AChR alpha3beta4 transfected in human HEK293 cells assessed as decrease in epibatidine-induced calcium influx at 100 uM incubated for 1 hr by fluo-4 dye based assay relative to control; in short: as §1
[6] = molecular target: T3, Neuronal acetylcholine receptor; alpha3/beta4; experiment: Antagonist activity at human AChR alpha3beta4 transfected in human HEK293 cells assessed as decrease in epibatidine-induced calcium influx incubated for 1 hr by fluo-4 dye based assay
[7] = molecular target: T2, Neuronal acetylcholine receptor; alpha4/beta2; experiment: Antagonist activity at human AChR alpha4beta2 transfected in human HEK293 cells assessed as decrease in epibatidine-induced calcium influx incubated for 1 hr by fluo-4 dye based assay; in short: as §1
[8] = molecular target: T1, Neuronal acetylcholine receptor subunit alpha-7; experiment: Antagonist activity at human AChR alpha7 transfected in […] cells assessed as decrease in epibatidine-induced calcium influx at 10 to 100 uM incubated for 1 hr by fluo-4 dye based assay relative to control
Homo sapiens [9] = species on record: Homo sapiens; experiment: Selectivity index, ratio of IC50 for human AChR alpha4beta2 transfected in human HEK293 cells to IC50 for human AChR alpha3beta4 transfected in human HEK293 cells
Homo sapiens [10] = species on record: Homo sapiens; experiment: Selectivity index, ratio of IC50 for human AChR alpha7 transfected in rat GH3 cells to IC50 for human AChR alpha3beta4 transfected in human HEK293 cells

T1 sequence (P36544 whole entry): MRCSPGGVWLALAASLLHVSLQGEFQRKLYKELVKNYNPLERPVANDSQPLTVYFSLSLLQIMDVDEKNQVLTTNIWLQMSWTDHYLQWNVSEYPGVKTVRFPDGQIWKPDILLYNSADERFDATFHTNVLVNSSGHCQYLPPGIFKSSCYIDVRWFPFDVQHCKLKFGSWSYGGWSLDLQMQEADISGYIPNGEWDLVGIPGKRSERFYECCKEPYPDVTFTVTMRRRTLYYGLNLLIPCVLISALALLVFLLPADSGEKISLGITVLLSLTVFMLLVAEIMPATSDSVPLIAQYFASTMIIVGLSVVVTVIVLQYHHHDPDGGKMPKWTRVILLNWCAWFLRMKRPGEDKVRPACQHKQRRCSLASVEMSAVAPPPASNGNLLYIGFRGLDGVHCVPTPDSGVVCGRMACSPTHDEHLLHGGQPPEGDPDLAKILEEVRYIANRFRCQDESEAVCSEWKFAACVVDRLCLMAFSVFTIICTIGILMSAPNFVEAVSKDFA
T2 sequence (P17787 whole entry): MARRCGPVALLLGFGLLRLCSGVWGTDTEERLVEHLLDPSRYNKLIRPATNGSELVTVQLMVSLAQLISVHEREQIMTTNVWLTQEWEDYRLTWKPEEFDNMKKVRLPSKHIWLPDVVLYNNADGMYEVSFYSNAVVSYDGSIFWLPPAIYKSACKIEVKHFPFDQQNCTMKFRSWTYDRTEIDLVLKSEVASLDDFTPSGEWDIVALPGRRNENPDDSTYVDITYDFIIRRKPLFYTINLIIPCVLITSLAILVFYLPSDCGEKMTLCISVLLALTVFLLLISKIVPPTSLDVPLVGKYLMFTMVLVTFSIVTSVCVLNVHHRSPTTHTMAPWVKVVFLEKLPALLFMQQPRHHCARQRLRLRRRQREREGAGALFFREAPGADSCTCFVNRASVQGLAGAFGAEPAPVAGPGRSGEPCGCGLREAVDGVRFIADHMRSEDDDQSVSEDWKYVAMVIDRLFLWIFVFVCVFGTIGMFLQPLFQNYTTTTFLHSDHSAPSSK
T2 sequence (P43681 whole entry): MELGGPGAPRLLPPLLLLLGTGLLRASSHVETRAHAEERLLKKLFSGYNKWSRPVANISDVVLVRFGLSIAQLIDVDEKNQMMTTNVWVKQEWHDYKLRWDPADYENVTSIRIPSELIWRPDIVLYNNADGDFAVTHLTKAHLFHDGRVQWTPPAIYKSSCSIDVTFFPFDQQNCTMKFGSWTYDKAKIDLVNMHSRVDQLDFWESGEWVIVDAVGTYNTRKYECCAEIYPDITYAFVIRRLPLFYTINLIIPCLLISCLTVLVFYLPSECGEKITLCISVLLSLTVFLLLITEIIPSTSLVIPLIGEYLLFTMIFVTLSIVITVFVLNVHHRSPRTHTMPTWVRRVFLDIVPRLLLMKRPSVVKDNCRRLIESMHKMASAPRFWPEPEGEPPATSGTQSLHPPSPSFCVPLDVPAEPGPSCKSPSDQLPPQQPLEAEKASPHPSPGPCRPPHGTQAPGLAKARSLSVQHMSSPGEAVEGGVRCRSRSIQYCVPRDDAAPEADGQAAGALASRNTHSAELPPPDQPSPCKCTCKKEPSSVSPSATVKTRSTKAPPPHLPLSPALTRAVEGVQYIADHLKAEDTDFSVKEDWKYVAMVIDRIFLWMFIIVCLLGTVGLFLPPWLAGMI
T3 sequence (P30926 whole entry): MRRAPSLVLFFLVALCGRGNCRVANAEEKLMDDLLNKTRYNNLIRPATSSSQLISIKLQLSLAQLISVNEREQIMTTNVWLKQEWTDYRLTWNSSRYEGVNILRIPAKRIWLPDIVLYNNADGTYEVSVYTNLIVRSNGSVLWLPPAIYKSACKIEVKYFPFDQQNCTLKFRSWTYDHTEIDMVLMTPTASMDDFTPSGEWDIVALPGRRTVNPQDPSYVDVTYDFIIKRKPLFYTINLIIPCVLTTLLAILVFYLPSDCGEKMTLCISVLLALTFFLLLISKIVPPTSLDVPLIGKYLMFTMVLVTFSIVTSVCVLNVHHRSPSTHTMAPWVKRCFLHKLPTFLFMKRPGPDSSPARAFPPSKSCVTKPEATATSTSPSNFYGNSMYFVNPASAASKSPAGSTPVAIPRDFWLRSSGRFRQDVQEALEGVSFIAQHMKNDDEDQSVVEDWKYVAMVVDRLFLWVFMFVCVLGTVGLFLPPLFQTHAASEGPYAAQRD
T3 sequence (P32297 whole entry): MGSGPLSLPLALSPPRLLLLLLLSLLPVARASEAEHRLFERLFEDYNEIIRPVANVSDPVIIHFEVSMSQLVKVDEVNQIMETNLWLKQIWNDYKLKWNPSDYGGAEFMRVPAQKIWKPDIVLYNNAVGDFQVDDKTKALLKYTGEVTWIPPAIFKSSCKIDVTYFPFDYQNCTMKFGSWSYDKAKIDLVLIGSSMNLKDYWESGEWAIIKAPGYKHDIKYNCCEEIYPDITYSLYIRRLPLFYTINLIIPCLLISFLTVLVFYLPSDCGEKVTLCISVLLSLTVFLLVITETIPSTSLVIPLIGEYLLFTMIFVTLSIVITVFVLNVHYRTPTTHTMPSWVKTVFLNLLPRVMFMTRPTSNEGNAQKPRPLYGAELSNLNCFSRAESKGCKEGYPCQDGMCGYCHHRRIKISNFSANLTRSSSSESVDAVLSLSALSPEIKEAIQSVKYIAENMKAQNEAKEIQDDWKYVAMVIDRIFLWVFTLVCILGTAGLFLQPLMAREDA

Clc1ccc(C2C[C@@H]3CC[C@H]2N3)cn1 (mixture of isomers)
Activity [1]: Active | Activity [2]: Active

CC1(C)[C@@H]2C[C@@H]3[C@H]4C[C@@]5(Nc6ccccc6[C@@H]5N41)[C@]3(C)CC2=O
inhibition [3]: inactive | IC50 ([4]; gh3): Not Active | Activity [1]: inactive | inhibition [5]: 40% | pIC50 [6]: 3.78 | Activity [2]: inactive | pIC50 [7]: 3.84 | inhibition [8]: inactive

CC1(C)N[C@@H]2Cc3c([nH]c4ccccc34)[C@]3(C)CC[C@H]1C[C@H]23
inhibition [3]: 100% | pIC50 [4]: 4.57 | Activity [1]: inactive | pIC50 [6]: 6.40 | Activity [2]: inactive | pIC50 [7]: 5.47 | Ratio IC50 (Homo sapiens [9]): 8.4 | Ratio IC50 (Homo sapiens [10]): 67.5 | inhibition [8]: 100%

CC1=CC[C@@H]2C[C@H]1[C@@H](c1ccnc3ccccc13)NC2(C)C
pIC50 [4]: 4.34 | Activity [1]: inactive | Activity [2]: inactive | pIC50 [7]: 5.17
